Active and inactive are the calls of the source. The rule behind the calls is not given here.

Assay [1] deals with K562. Put plainly: Induction of apoptosis in human K562 cells assessed as viable cells at 0.4 uM after 48 hrs by Annexin V-FITC/propidium iodide-staining based flow cytometric analysis (reference value: 95.75 to 96.56%). It counts as functional. As to conditions: K562, 48 h, read-out: Activity. Summed up:
(§1)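 K562 seeded at 4 × 10^5 cells/well, 12 h, then exposed 48 h. Cells washed in ice-cold PBS, suspended in binding buffer, stained with annexin V-FITC and PI for 15 min at room temperature in the dark, and read by flow cytometry within 1 h. Cells counted as early/late apoptotic as % of total; n = 3.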
(In general: Flow cytometry measures light scatter and fluorescence of single cells or particles in a stream.)

Assay [2] concerns K562. Put plainly: Induction of apoptosis in human K562 cells assessed as early apoptotic cells at 0.8 uM after 48 hrs by Annexin V-FITC/propidium iodide-staining based flow cytometric analysis (reference value: 0.92 to 1.45%). It counts as functional. Summed up: as §1
Assay [3] concerns K562. The experiment in a line: Induction of apoptosis in human K562 cells assessed as late apoptotic cells at 0.8 uM after 48 hrs by Annexin V-FITC/propidium iodide-staining based flow cytometric analysis (reference value: 2.25 to 2.67%). It counts as functional. Summed up: as §1
Assay [4] deals with K562. The experiment in a line: Induction of ROS generation in human K562 cells at 0.5 uM after 48 hrs by DCFH-DA probe based flow cytometric analysis relative to control. It is filed as functional. In outline: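 K562 seeded at 4 × 10^5 cells/well, 12 h, then treated 48 h. Washed cells loaded with DCFH-DA in FBS-free medium at 37 °C for 30 min, rinsed, read by flow cytometry. ROSup was the positive control; mean ± SD, n = 3.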

Assay [5] relates to K562. Put plainly: Decrease in mitochondrial membrane potential in human K562 cells at 1 to 2 uM after 48 hrs by JC-1 staining based fluorescence microscopic analysis. It is filed as functional, cell-based. Summed up: (§2)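 K562 seeded at 4 × 10^5 cells/well, after 12 h treated 48 h. Cells washed in ice-cold PBS, loaded with JC-1 ([…]) at 37 °C for 15 min, rinsed, and analysed by flow cytometry (% cells with red aggregates) and fluorescence microscopy (red aggregates vs green monomers).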

Assay [6] relates to K562. Put plainly: Induction of mitochondrial membrane depolarization in human K562 cells assessed as cells with intact mitochondrial membrane potential at 2 uM after 48 hrs by JC-1 staining based flow cytometric analysis (reference value: 97.63 to 97.67%). It counts as functional. Summed up:
as §2

Assay [7] has as its system K562. The experiment in a line: Induction of mitochondrial membrane depolarization in human K562 cells assessed as cells with intact mitochondrial membrane potential at 4 uM after 48 hrs by JC-1 staining based flow cytometric analysis (reference value: 97.63 to 97.67%). It counts as functional.
Assay [8] deals with K562. Put plainly: Antitumor activity against CM-Dil-labeled human K562 cells xenografted in wild-type zebrafish embryos assessed as reduction in cell migration at 1 to 2 ug/ml measured after 48 hrs by confocal microscopic analysis. It is filed as functional, cell-based. In outline:
(§3)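 K562 cells labelled with CM-Dil, suspended in FBS-free medium at (1 × 107)/mL and microinjected into wild-type zebrafish embryos kept at 28 °C in embryonic medium. After 4 h, embryos with the same injection spot were pooled at 15−20 per well and exposed to compound; Taxol served as positive control. At 48 h, confocal imaging gave fluorescent area (migration) and fluorescence intensity (cell number); n = 15.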
On the technique in general: A xenograft is tissue or cells of one species grown in another, often human tumour cells in immunodeficient mice.

Assay [9] relates to K562. The experiment in a line: Antitumor activity against CM-Dil-labeled human K562 cells xenografted in wild-type zebrafish embryos assessed as tumor growth inhibition at 1 to 10 ug/ml measured after 48 hrs by confocal microscopic analysis. It counts as functional, cell-based. Summed up: as §3
The test system of assay [10] is K562. Put plainly: Induction of apoptosis in human K562 cells after 48 hrs by Annexin V-FITC/propidium iodide-staining based flow cytometric analysis. It is filed as functional, cell-based. In outline:
as §1

Take `C=C(C)[C@@H]1CC[C@]2(COC(=O)CCCC[P+](c3ccccc3)(c3ccccc3)c3ccccc3)CC[C@]3(C)[C@H](CC[C@@H]4[C@@]5(C)CC[C@H](O)C(C)(C)[C@@H]5CC[C@]43C)[C@@H]12.[Br-]`: the viability at 0.4 µM in the assay with K562 [1] is 88.1%. For the same molecule, the Activity in the assay with K562 [2] is 12.51%; with K562 [3] it was 20.57%; in the assay with K562 [4], 50%; with K562 [6] it was 82.54%; in the assay with K562 [7], 38.18%; in the assay with K562 [10], “Dose-dependent effect”. Besides, the outcome in the assay with K562 [5] and in the assay with K562 [8] was Active. For the same molecule, the TGI entry with K562 [9] is “Active”.
